# Screening results from PubChem.
# This is a sample that favours compounds with a hit; in the whole collection about 0.99% have one here.
# GC-A act = GC-A (human) enzyme activation; HEK293 GC-A cells, cGMP TR-FRET, EC30 ANP; 0% at EC30 ANP, 100% saturating ANP; activation, % at 10 µM; 370,000 tested, 0.14% active; AID 1671463; in the data active = activation above about 40%
# NPR2 activator = GC-B (human) receptor activation | P20594 | activation, % at 10 µM | HEK293-GC-B cells, CNP EC30, cGMP TR-FRET; 0% at EC30 CNP, 100% saturating CNP | 370,000 tested, 0.11% active;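 active = activation at 10 µM reaching about 35% in either raw or pattern-adjusted values, limit read from the data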
# Target sequence (P20594 whole entry, looked up): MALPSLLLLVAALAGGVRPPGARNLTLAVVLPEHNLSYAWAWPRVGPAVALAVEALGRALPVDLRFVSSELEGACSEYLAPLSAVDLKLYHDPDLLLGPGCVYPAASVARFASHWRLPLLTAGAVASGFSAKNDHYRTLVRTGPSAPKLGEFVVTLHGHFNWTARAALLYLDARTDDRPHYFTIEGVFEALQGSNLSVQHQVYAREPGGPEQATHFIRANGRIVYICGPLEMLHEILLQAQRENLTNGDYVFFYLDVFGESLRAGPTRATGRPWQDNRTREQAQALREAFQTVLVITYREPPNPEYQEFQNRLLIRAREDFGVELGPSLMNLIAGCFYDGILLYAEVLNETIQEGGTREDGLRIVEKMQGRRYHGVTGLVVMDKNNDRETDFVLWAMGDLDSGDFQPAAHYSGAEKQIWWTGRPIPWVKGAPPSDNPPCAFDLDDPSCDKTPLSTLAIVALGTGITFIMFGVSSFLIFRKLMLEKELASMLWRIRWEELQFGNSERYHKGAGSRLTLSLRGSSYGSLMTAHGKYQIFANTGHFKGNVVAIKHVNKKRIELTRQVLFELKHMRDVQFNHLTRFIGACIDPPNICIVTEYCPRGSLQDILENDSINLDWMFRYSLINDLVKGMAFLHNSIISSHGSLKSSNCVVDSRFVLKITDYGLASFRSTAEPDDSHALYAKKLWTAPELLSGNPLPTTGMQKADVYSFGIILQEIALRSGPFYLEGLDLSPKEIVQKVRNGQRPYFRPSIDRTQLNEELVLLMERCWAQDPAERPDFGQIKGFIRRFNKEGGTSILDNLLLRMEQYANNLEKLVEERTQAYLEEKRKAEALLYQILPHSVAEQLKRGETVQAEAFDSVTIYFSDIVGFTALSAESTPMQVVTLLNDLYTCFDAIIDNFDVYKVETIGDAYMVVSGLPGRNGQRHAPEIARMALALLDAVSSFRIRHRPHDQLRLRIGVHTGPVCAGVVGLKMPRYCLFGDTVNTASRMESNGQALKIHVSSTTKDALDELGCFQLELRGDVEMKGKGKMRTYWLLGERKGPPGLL
# CaV13 ICDI inh = Primary screen for inhibitors of IQ motif and Ca2+-dependent inactivation inhibitor domain binding in CACNA1D, Förster resonance energy transfer in living cells, …; HEK cells, CFP/YFP FRET ICDI-IQ, plate reader, 10 min; percent FRET-ratio fall versus neutral wells; inhibition, % at 12.3 µM; 340,000 tested, 0.098% active;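 active = mean replicate inhibition of at least 30% and at least 1% of replicates passing that level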;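 note: 0% = median of the neutral control wells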
# CASP6 VEID inh = blocks human caspase-6 cleavage activity; purified caspase-6, Z-VEID-R110 cleavage fluorescence; 350,000 tested, 0.53% active; AID 686996; inhibition, % at 12.5 µM; P55212;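 active = mean inhibition across replicates at least about 35%, with every replicate also reaching that limit, limit read from the data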;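 note: 0% = median of neutral control wells and 100% = no fluorescence left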
# NSD2 inh = inhibitors of human histone methyltransferase NSD2 | NSD2 peptide methylation, AlphaScreen, 120 min | inhibition, % at 12.5 µM | 310,000 tested, 0.54% active | AID 743445; in the data active = inhibition above about 50%
# FN deposit inh = fibronectin deposition inhibition; AH1F fibroblasts, Alexa488-fibronectin deposition fluorescence, overnight; inhibition, % at 12.6 µM; 350,000 tested, 0.086% active;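 active = mean inhibition across replicates of 30% or more, regardless of how many single replicates reach that level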;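 note: positive control wells lacked labelled fibronectin entirely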
#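 Assay system: AH1F fibroblasts / Quantity: 10000 cells per well / Medium: DMEM plus 2% serum, read in PBS / Reagent: labelled fibronectin 24 nM / Dosing: single dose, pinned / Times: 1 h cell attachment, overnight exposure to compound and label / Signal: fluorescence, ex 485 nm, em 525 nm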
# AlphaScreen art = interferes with AlphaScreen signal, flagging NSD2 false positives | AID 1053174 | shares compounds with NSD2 inh | AlphaScreen artifact counterscreen, preloaded methylated H4 peptide | AC35, µM (top dose mostly 10 µM), for inactives: at the top dose activity change, negative = signal loss | 1,500 tested, 9.4% active; call rule not given here
# * marks the source's active call; other numbers are inactive results; . = not tested or not shown.
SMILES,GC-A act,NPR2 activator,CaV13 ICDI inh,CASP6 VEID inh,NSD2 inh,FN deposit inh,AlphaScreen art
Cc1cc(C)nc(N2CCC(C(=O)N(C)CCc3ccccc3)CC2)n1,1.8,9.2,.,.,60.1*,.,-3.2%
COc1ccc2c(C(=O)NCCCCO)c(-c3ccc(S(C)(=O)=O)cc3)sc2c1,1.6,5.5,-5.4,-4.6,.,2.6,.
O=[N+]([O-])c1ccc2nc(NS(=O)(=O)c3ccccc3[N+](=O)[O-])sc2c1,1.0,3.0,-4.2,6.4,4.1,-0.9,.
CCCCN(CC)CCNC(=O)c1cc2c(-c3ccccc3F)nn(C)c2s1,-31.7,-12.2,-2.2,-1.7,85.6*,-0.8,-4.0%
O=C(Cc1ccccc1)NC1(O)C(=O)c2ccccc2C1=O,2.4,-5.8,-4.3,24.6,100.5*,-4.7,2.1%
C[C@H](CO)N1C[C@H](C)[C@@H](CN(C)C(=O)Cc2ccncc2)Oc2ncc(C#C[C@@H](C)O)cc2C1=O,.,.,.,0.6,.,5.1,.
CNC[C@@H]1OCCCC[C@@H](C)Oc2ccc(NC(=O)c3ccccc3)cc2C(=O)N([C@H](C)CO)C[C@H]1C,.,.,.,2.0,.,.,.
C[C@H](O)C#Cc1cnc2c(c1)C(=O)N([C@@H](C)CO)C[C@H](C)[C@@H](CN(C)C(=O)Cc1ccncc1)O2,.,.,.,-0.5,.,3.2,.
COCCCNC1=C(Cl)C(=O)c2ccccc2C1=O,1.1,0.5,-4.7,17.9,67.6*,1.2,-6.1%
Cn1c(SCC(=O)OCc2ccccc2)nnc1-c1ccco1,-2.7,0.0,-4.9,.,0.3,1.8,.
c1ccc(Nc2nc(-c3ccccc3)nc3ccccc23)cc1,-0.9,-3.1,-2.7,1.7,-16.0,1.5,.
Cc1ccc(-n2cccc2/C=C2/C(=N)N3C(=NC2=O)SN=C3S(C)(=O)=O)cc1Cl,-13.5,0.1,-3.1,.,126.6*,7.4,-9.1%
Cc1ccc(S(=O)(=O)N[C@H]2C=C[C@H](CC(=O)N3CCC(Cc4ccccc4)CC3)O[C@H]2CO)cc1,.,.,.,-9.4,.,.,.
Cc1ccccc1N=C1NC(=O)/C(=C/c2cccn2-c2cccc(C(=O)O)c2)S1,-4.0,-1.9,-5.6,.,80.2*,17.8,-10.8%
CCOCCCn1c(=NC(=O)c2cccs2)c(C#N)cc2c(=O)n3cccc(C)c3nc21,8.2,-7.7,15.7,1.0,-3.0,2.0,.
O=C(NCCN1CCOCC1)NC1(C(F)(F)F)Oc2ccccc2O1,2.8,0.3,-5.4,.,55.4*,6.8,1.5%
O=C(CCN1CCOCC1)NCC1COc2ccccc2O1 (stereo unspecified),4.4,6.4,-3.8,.,56.3*,0.0,-2.4%
CN1C(=O)/C(=C/c2ccc(-c3ccccc3[N+](=O)[O-])o2)SC1=Nc1ccc(Cl)c(C(=O)O)c1,-1.1,-1.1,-6.6,.,116.8*,.,-3.8%
Cc1ccc2[nH]c3c(c2c1)CN(C(=O)CN(C)CC1OCCO1)CC3,-7.5,2.2,-7.3,.,63.6*,0.7,-4.9%
COc1ccc(Nc2oc(COc3ccccc3OC)nc2C#N)cc1,8.0,3.4,-2.7,-1.1,51.1*,-1.5,-2.2%
O=C1OC(Nc2ncccn2)c2ccccc21 (stereo unspecified),3.2,-0.8,-7.3,.,-5.9,.,.
CCC(=O)N1[C@@H]2c3ccc(C4=CCCC4)c(=O)n3C[C@@H]2[C@@H](CO)[C@@H]1C(=O)NCc1ccc(F)cc1,.,.,.,1.4,.,.,.
CCOc1ccccc1NCc1nnc(-c2ccccc2)o1,-4.2,0.7,-3.4,10.5,65.6*,2.4,-1.9%
C[C@H](CO)N1C[C@H](C)[C@@H](CN(C)C(=O)Cc2ccncc2)Oc2cc(C#CC3(O)CCCC3)ccc2S1(=O)=O,.,.,.,.,.,-3.8,.
CC(C)(C)c1cc[n+](C2=C([O-])c3ccccc3C(=O)/C2=N\S(=O)(=O)c2ccccc2)cc1,0.2,1.6,-15.0,6.6,62.9*,-3.9,-2.8%
SMILES,GC-A act,NPR2 activator,CaV13 ICDI inh,CASP6 VEID inh,NSD2 inh,FN deposit inh,AlphaScreen art
CC1CCC2(CC1)NC(=O)N(CC(=O)N(Cc1ccccc1)C(C)(C)C)C2=O (stereo unspecified),-2.3,-1.0,-8.1,-0.9,-3.1,-0.6,.
Cc1ccc([N+](=O)[O-])cc1NC(=O)CN(C1CCCCC1)S(=O)(=O)c1ccc(Cl)cc1,-8.8,-18.2,.,.,2.1,.,.
CCC1Cc2c(nc(N)c3c(N)nc(N4CCOCC4)c(C#N)c23)O1 (stereo unspecified),14.8,2.5,-2.8,1.9,82.4*,2.9,-2.4%
O=C(C[C@H]1CC[C@@H](NC(=O)CN2CCOCC2)[C@@H](CO)O1)NC1CCCCC1,.,.,.,1.1,.,8.8,.
COc1ccc(N2C3=C(C(=O)CC(C)(C)C3)C(c3ccccc3OC)C3=C2CC(C)(C)CC3=O)cc1,-19.0,-12.0,24.2,4.3,-6.9,-1.8,.
O=C(OC(C(=O)NC1CCCCC1)c1ccccn1)c1cccs1 (stereo unspecified),-5.5,3.2,-5.8,.,113.5*,.,-2.0%
O=C(NC1(O)C(=O)c2ccccc2C1=O)c1ccc(C(F)(F)F)cc1,3.8,5.0,-19.3,26.1,107.9*,1.8,0.0%
C[C@H](CO)N1C[C@H](C)[C@@H](CN(C)S(C)(=O)=O)Oc2ccc(NS(C)(=O)=O)cc2C1=O,.,.,.,2.4,.,.,.
COc1ccc(NS(=O)(=O)c2cccc(C(=O)N3CCCCCC3)c2)cc1,-4.8,-6.3,-4.6,-155.0,64.5*,3.0,-4.8%
O=C(C[C@H]1C[C@@H]2c3cc(NC(=O)Nc4ccccc4F)ccc3O[C@@H]2[C@@H](CO)O1)NCc1cc(F)ccc1F,.,.,.,2.0,.,-3.0,.
Cc1csc(SCC(=O)Nc2ccc3c(c2)OCCO3)n1,-0.2,1.3,0.6,-0.8,62.0*,4.8,-0.4%
CO[C@H]1CN(C)C(=O)c2ccc(NC(=O)Nc3cccc(Cl)c3)cc2OC[C@H](C)NC[C@H]1C,.,.,.,-3.7,.,3.3,.
CCOc1ccc(N2CC(C(=O)NCCc3c[nH]c4ccc(OC)cc34)CC2=O)cc1 (stereo unspecified),3.5,1.9,-6.9,-0.3,88.2*,-0.5,-2.9%
c1ccc(-c2cc(-c3ccccc3)n3ncnc3n2)cc1,-2.8,-13.0,-2.6,3.2,50.1*,5.5,-0.7%
Cc1noc(C)c1NC(=O)N(C)C[C@H]1OCCCC[C@H](C)Oc2ccc(NC(=O)C3CCCCC3)cc2C(=O)N([C@H](C)CO)C[C@@H]1C,.,.,.,-0.9,.,.,.
CSc1nsc(SCC(=O)Nc2cccc(NC(C)=O)c2)n1,-7.3,-2.2,-4.4,-1.6,62.5*,-0.8,-1.1%
Cc1cc(Cl)ccc1OCCCC(=O)N1CCCCC1,0.7,-1.3,-7.0,.,-3.1,.,.
